These results are taken from ChEMBL document CHEMBL1153193, “Microwave-assisted synthesis and structure-activity relationships of neuroactive pyrazolo[3,4-b]pyrrolo[3,4-d]pyridine derivatives” (Bioorg Med Chem Lett, 2010).

The data set concerns Mus musculus. Nature of the data set: Sedative activity in Swiss mouse assessed as reduction of locomotor activity at 10 umol/kg, ip after 40 mins. The class given is organism-based. The following applies: in vivo. The essentials: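 Mice received a single screening dose intraperitoneally. Motor activity was counted over the 40 min after injection and expressed as movements per minute. An untreated control group and a midazolam reference group (2 mg/kg) were run alongside. Data are given as means ± SEM, and significance was tested against control.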
For `Cc1ccc(N2C(=O)c3cnc4c(c(C)nn4C)c3C2=O)cc1`, the Activity result is “Not Active”.

`Cc1nn(C)c2ncc3c(c12)C(=O)N(c1ccc(C(=O)O)cc1)C3=O`: the Activity result was “Not Active”.

Regarding `Cc1nn(-c2ccccc2)c2ncc3c(c12)C(=O)N(c1ccc([N+](=O)[O-])cc1)C3=O`, the result was Active.

`Cc1nn(-c2ccccc2)c2ncc3c(c12)C(=O)N(c1ccc(C(=O)O)cc1)C3=O`: the Activity result is recorded as “Not Active”.

For `Cc1nn(C)c2ncc3c(c12)C(=O)N(c1ccccc1)C3=O`, the Activity entry is “Not Active”.

Regarding `Cc1nn(-c2ccccc2)c2ncc3c(c12)C(=O)N(c1ccc(Cl)cc1)C3=O`, the Activity result is recorded as “Not Active”.

For `Cc1ccc(N2C(=O)c3cnc4c(c(C)nn4-c4ccccc4)c3C2=O)cc1`, the Activity entry is reported as “Not Active”.

`COc1ccc(N2C(=O)c3cnc4c(c(C)nn4-c4ccccc4)c3C2=O)cc1`: the outcome was Active.

Regarding `Cc1nn(-c2ccccc2)c2ncc3c(c12)C(=O)N(c1ccccc1)C3=O`, the Activity result is reported as “Not Active”.

Consider `Cc1nn(C)c2ncc3c(c12)C(=O)N(c1ccc([N+](=O)[O-])cc1)C3=O`, for which the Activity result is recorded as “Not Active”.

Consider `Cc1nn(C)c2ncc3c(c12)C(=O)N(c1ccc(Cl)cc1)C3=O`, for which the Activity entry is “Not Active”.

Consider `COc1ccc(N2C(=O)c3cnc4c(c(C)nn4C)c3C2=O)cc1`, for which the Activity result was “Not Active”.
